Compound activity deposited in PubChem BioAssay by several laboratories.
Many of the other results were omitted from the sample, so hits are more common in it than they were.
697 NFkB inh: lowers PMA/ionomycin-induced NF-kB signal in 697 B cells; 697 B-cell NF-kB luciferase reporter, 16 h; inhibition, % at 4 µM; hit rate 0.33% among 330,000; AID 435022; in the data active means inhibition above about 35%
CHOP UPR activ: apoptotic UPR (CHOP) activation; CHO-CHOP luciferase reporter, luminescence; percent of tunicamycin response over DMSO baseline; activation, % at 10 µM; hit rate 0.34% among 330,000; AID 449763;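 active means at 10 µM dose, activation of 40% or more, normalized to positive control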
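Assay system: CHO cells with stable CHOP pathway luciferase reporter; Buffer or medium: F12 plus 10% serum; Times: 16-18 h cell attachment, then 6 h compound exposure, 37 °C; Signal: luciferase luminescence; Read-out basis: percent activation relative to tunicamycin control; Control set: tunicamycin high control, DMSO low control.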
CHOP inhibitor: inhibitors of CHOP induction in ER stress response; CHO-K1 CHOP-promoter luciferase, tunicamycin-induced, 15-18 h; hit rate 3.8% among 220,000; inhibition, % at 10 µM;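 active means compounds that reduced the stress-induced luciferase reporter signal by more than about 70% of percent inhibition, limit read from the data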
Jurkat NFkB inh: lowers PMA/ionomycin-induced NF-kB signal in Jurkat cells | inhibition, % at 4 µM | PMA/ionomycin-induced NF-kB luciferase reporter, luminescence | hit rate 0.53% among 330,000; in the data active means inhibition above about 50%
UPR XBP1 act: activators of adaptive arm of unfolded protein response (XBP1). activation, % at 20 µM. hit rate 0.33% among 330,000. CHO-XBP1 luciferase reporter, IRE1-XBP1 UPR activation, luminescence; percent of tunicamycin response, DMSO as zero;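 active means versus positive control, 20 µM dose yields 30% or more activation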
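Material: CHO-XBP1 cells stably carrying IRE1-XBP1-driven luciferase reporter | Medium: F12 with 10% serum | Compound dosing: 20 µM single concentration, DMSO 1% | Incubation: Overnight seeding at 37 °C, 6 h compound treatment at 37 °C | Detection: Steady-Glo luminescence read | Read-out basis: % activation of reporter signal versus tunicamycin and DMSO controls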
Each line names hits and unclear results; the compound was inactive in the other large screens.

Cc1nn(C)c(C)c1S(=O)(=O)N(CC(=O)Nc1ccc2c(c1)OCO2)c1ccc(C(C)C)cc1	none
Cc1ccccc1OCC(=O)Nc1cccc(C(=O)O)c1	CHOP inhibitor 89 (no result: 697 NFkB inh, CHOP UPR activ, Jurkat NFkB inh, UPR XBP1 act)
CC(=O)c1cc2c(cc1NC(=O)CN1CCCCCCC1)OCO2	CHOP inhibitor 85
Cc1ccc(C)c(Nc2c([N+](=O)[O-])ccc3nonc23)c1	none (no result: CHOP inhibitor)
Cc1ccc(S(=O)(=O)NC(C)C(c2cccs2)N2CCN(C)CC2)cc1 (centres undefined)	none
Cc1ccc(Cn2c(=O)n(CCC(=O)NCc3ccc4c(c3)OCO4)c(=O)c3ccccc32)cc1	CHOP inhibitor 95.3
Cc1ccc(NC(=S)N/N=C2/CCCCc3ccccc32)cc1	none
O=S(=O)(c1ccc(Cl)cc1)N1CCCC1c1nc2ccccc2s1 (centres undefined)	none
CCOC(=O)c1cc(-c2ccc(Cl)cc2)nc2c1c(=O)[nH]c(=O)n2CCOC	CHOP inhibitor 78
Cc1nn(Cc2ccc(Cl)c(Cl)c2)c(C)c1NC(=O)c1cc(CC(C)C)on1	CHOP inhibitor 92.9
CN(C)c1ccc(C(CNS(=O)(=O)c2ccc3ccccc3c2)c2c[nH]c3ccccc23)cc1 (centres undefined)	CHOP inhibitor 76
CCC(=O)c1ccc(N2CCN(C(=O)c3ccccc3F)CC2)c(F)c1	none
C=C(C)COc1ccc(-c2nc(N)ncc2-c2ccc(Br)cc2)c(O)c1	none (no result: CHOP inhibitor)
O=C(NCC1CC1)c1ccc2c(c1)S(=O)(=O)c1cc(Cl)ccc1C2=O	none (no result: CHOP inhibitor)
CC1CCC(C(C)C)C(OC(=O)CSc2nccc(=O)[nH]2)C1 (centres undefined)	none
CC(CC(=O)N1CCN(S(=O)(=O)c2ccc(Cl)cc2)CC1)n1cncn1 (centres undefined)	none (no result: CHOP inhibitor)
CC1/C(=N/O)CC(c2ccccc2)N(C)C1c1ccccc1 (centres undefined)	CHOP inhibitor 93.4
COc1cc([C@@H]2c3cc4c(cc3[C@@H](O[C@@H]3O[C@@H]5CO[C@@H](C)O[C@H]5[C@H](O)[C@H]3O)[C@H]3COC(=O)[C@H]23)OCO4)cc(OC)c1O	none (no result: CHOP inhibitor)
Cn1c(SCC(=O)Nc2cccc(C(=O)O)c2)nnc1-c1cc2cc(Br)ccc2o1	none
CCc1ccc(-c2csc(NC(=O)C3CC(=O)N(c4ccc5c(c4)OCCO5)C3)n2)cc1 (centres undefined)	CHOP inhibitor 85.2
Cc1ccc(-c2cc(C(=O)OCC(=O)Nc3cc(C)on3)c3ccccc3n2)c(C)c1	CHOP inhibitor 89
Cc1ccc(N2C(=O)c3cccc4c([N+](=O)[O-])ccc(c34)C2=O)c2cccnc12	CHOP inhibitor 94.5
Cn1c2ccccc2n2c(=O)c(Cl)c(-c3ccccc3)c(C#N)c12	CHOP inhibitor 72.9
CSc1ccccc1NC(=O)CSCc1ccc(Br)cc1	none
CN(c1ccccc1)S(=O)(=O)c1cccc(NC(=O)C2CCCO2)c1 (centres undefined)	none (no result: CHOP inhibitor)
Cc1ccc(C)c(NC(=O)Cc2coc3cc4c(cc23)CCC4)c1	CHOP inhibitor 85
CCCCn1c(N)c(N(CC)C(=O)c2cc(CC)c(C)s2)c(=O)[nH]c1=O	none (no result: CHOP inhibitor)
CCN=C(Nc1cccc(F)c1)SC1CC(=O)N(c2ccc(OC)cc2)C1=O (centres undefined)	CHOP inhibitor 90.2
N#Cc1c(NC(=O)CSc2nnnn2C2CCCC2)sc2c1CCCC2	CHOP inhibitor 81.7
CCCCNc1c2c3c(cccc3n(C)c1=O)C(=O)c1ccccc1-2	CHOP inhibitor 81.8
O=C(COc1ccc(Br)cc1Cl)NC(=O)NCc1ccccc1	CHOP inhibitor 80
O=C(COc1cccc(Br)c1)NN=C1c2ccccc2-c2ccccc21	none
Cc1ccc(C(=O)Nc2ccccc2N2CCOCC2)cc1S(=O)(=O)N1CCOCC1	none (no result: CHOP inhibitor)
Cn1ccnc1Sc1cc(NCCCO)c([N+](=O)[O-])c2nonc12	CHOP inhibitor 95.9
CC1(C)C(=O)Nc2ccccc2N1C(=O)COC(=O)c1ccc([N+](=O)[O-])o1	none (no result: CHOP inhibitor)
COc1ccc(Cl)cc1S(=O)(=O)N1CCN(Cc2ccc3c(c2)OCO3)CC1	CHOP inhibitor 73
COc1cc(S(=O)(=O)NCCN2CCOCC2)c(OC)cc1Cl	CHOP inhibitor 78.3
CCc1ccc(N2C(=O)c3sc4nnc(-c5ccccc5)c(=O)n4c3C2=O)cc1	CHOP inhibitor 71
Cc1cccc(CSCc2ccc(C(=O)NC(C)C)o2)c1	none (no result: CHOP inhibitor)
CN(C)c1ccccc1C(=O)c1ccccc1N(C)C	none (no result: CHOP inhibitor)
COc1ccc(-c2cc(C(=O)OCC(=O)Nc3cc(C)on3)c3ccccc3n2)cc1OC	CHOP inhibitor 88
Cc1ccc(S(=O)(=O)c2nc(Nc3nccs3)sc2Cl)cc1	CHOP inhibitor 72.2
CCCc1cc2c(cc1NC(=O)c1ccc(Br)cc1)OCO2	CHOP inhibitor 83
O=C(CSc1nc(N2CCCCC2)nc(N2CCCCC2)n1)Nc1nccs1	CHOP inhibitor 77
CC12CCC(C/C1=N\N=C1\NC(=O)/C(=C\c3ccc(Cl)cc3)S1)C2(C)C (centres undefined)	CHOP inhibitor 93.0
CCN1CCc2c(sc(NC(=O)Nc3ccc(Cl)c(Cl)c3)c2C(N)=O)C1	CHOP inhibitor 70 (no result: 697 NFkB inh, CHOP UPR activ, Jurkat NFkB inh, UPR XBP1 act)
CC(Oc1cccc2ccccc12)C(=O)N/N=C/c1cccnc1 (centres undefined)	none (no result: CHOP inhibitor)
O=S(=O)(Nc1ccc(-c2cn3c(n2)SCC3)cc1)c1ccccc1F	none (no result: CHOP inhibitor)
O=C(Nc1nnc(-c2ccc3c(c2)CCCC3)o1)c1ccc(Cl)cc1Cl	CHOP inhibitor 98
CN(Cc1c(F)cccc1Cl)C(=O)C1=CC=CN2CCS(=O)(=O)N=C12	none (no result: CHOP inhibitor)
Cc1cc(OCCOc2cccc3cccnc23)cc(C)c1Cl	CHOP inhibitor 74.7
Cn1c(SCc2cccc([N+](=O)[O-])c2)nc2c(c1=O)SCC2	CHOP inhibitor 75
COc1cc(C(=O)Nc2ccc(N3CCN(C(=O)c4ccc(C)cc4)CC3)cc2)cc(OC)c1OC	none (no result: CHOP inhibitor)
CC1CC(C)CN(S(=O)(=O)c2ccc(C(=O)Nc3sccc3C(N)=O)cc2)C1 (centres undefined)	CHOP inhibitor 87
CCOc1cc(/C=N\NC(=O)c2ccc(NC(=O)C(C)(C)C)cc2)ccc1OC(=O)c1ccc(C)cc1	CHOP inhibitor 83
COc1cc(C2NC(=O)C(C#N)=C(Nc3cccc(C)c3)S2)ccc1O (centres undefined)	none
Nc1nc(C23CC4CC(CC(C4)C2)C3)[nH]c(=O)n1	none
CC(C)[C@H](NC(=O)C1CC(=O)N(c2ccc3c(c2)OCCO3)C1)C(=O)NC1CCCC1 (some centres undefined)	none (no result: CHOP inhibitor)
CCc1nn2c(=O)c(S(=O)(=O)Nc3ccc(C(C)C)cc3)c(C)nc2s1	none (no result: CHOP inhibitor)
O=C(NCc1nnc(SCC(=O)N2CCN(c3ccccc3)CC2)o1)c1c(F)cccc1Cl	none (no result: CHOP inhibitor)
Clc1ccc(CN2C3=NCCN3c3ccccc32)cc1	CHOP inhibitor 71.5
COC(=O)C1=C(C(=O)OC)SC2(S1)C(C(=O)OC)=C(C(=O)OC)SC1=C2c2cc(C)ccc2NC1(C)C	CHOP inhibitor 73
CCOC(=O)c1sc(=NC(=O)c2cccc(Br)c2)n(C)c1C	none (no result: CHOP inhibitor)
CCOC(=O)C1CCCN(C(=O)Cn2sc3nc(C)cc(C)c3c2=O)C1 (centres undefined)	CHOP inhibitor 109
